# Test results published in ChEMBL document CHEMBL1255300, “Pharmacodynamics of the antibacterial effect and emergence of resistance to tomopenem, formerly RO4908463/CS-023, in an in vitro pharmacokinetic model of Staphylococcus aureus infection” (Antimicrob Agents Chemother, 2008).
# Key:
# Staphylococcus aureus [1] = assay: Antibacterial activity against methicillin-resistant Staphylococcus aureus 33815 infected in in vitro pharmacokinetic model assessed as time required to 99% killing at 1500 mg, iv every 8 hrs using 10^6 CFU/ml inoculum; assay type: functional
# Staphylococcus aureus [2] = assay: Antibacterial activity against methicillin-resistant Staphylococcus aureus 33827 by broth dilution method; assay type: functional
# Method in brief: (§1)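 Standard CLSI broth dilution MIC.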
# Staphylococcus aureus [3] = assay: Antibacterial activity against methicillin-resistant Staphylococcus aureus 33820 infected in in vitro pharmacokinetic model assessed as time required to 99% killing at 750 mg, iv every 8 hrs using 10^6 CFU/ml inoculum; assay type: functional
# Staphylococcus aureus [4] = assay: Antibacterial activity against methicillin-resistant Staphylococcus aureus 33921 infected in in vitro pharmacokinetic model assessed as reduction in viable count at 750 mg, iv every 8 hrs measured after 48 hrs using 10^6 CFU/ml inoculum; assay type: functional
# Staphylococcus aureus [5] = assay: Antibacterial activity against methicillin-resistant Staphylococcus aureus 33827 infected in in vitro pharmacokinetic model assessed as reduction in viable count at 1500 mg, iv every 8 hrs measured after 48 hrs using 10^6 CFU/ml inoculum; assay type: functional
# Method in brief: (§2)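 Single-compartment dilutional in vitro PK model, 10% Mueller-Hinton broth, 37°C, stirred, dilution 132 ml/h. […] Inoculum 10^6 CFU/ml (added 45 min pre-dose) or 10^8 CFU/ml (run overnight). Viable counts by spiral plating, beta-lactamase neutralization, detection limit 10^2 CFU/ml. At least triplicate.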
# Staphylococcus aureus [6] = assay: Antibacterial activity against methicillin-resistant Staphylococcus aureus 33820 infected in in vitro pharmacokinetic model assessed as reduction in viable count at 1500 mg, iv every 8 hrs measured after 12 hrs using 10^6 CFU/ml inoculum; assay type: functional
# Method in brief: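 Single-compartment dilutional in vitro PK model, 37°C, stirred, in 10% Mueller-Hinton broth. […] Inoculum 10^6 CFU/ml from a 24-h plate culture was added 45 min before dosing. Viable counts by spiral plating on nutrient agar with β-lactamase neutralization. Log change was taken from time 0; detection limit 10^2 CFU/ml; at least triplicate.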
# Staphylococcus aureus [7] = assay: AUBKC (0 to 48 hrs) in methicillin-resistant Staphylococcus aureus 33829 infected in in vitro pharmacokinetic model at 1500 mg, iv every 8 hrs using 10^6 CFU/ml inoculum; assay type: functional
# Method in brief: (§3)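 Single-compartment dilutional in vitro PK model at 37°C in 10% Mueller-Hinton broth, stirred, flow 132 ml/h. […] Inoculum 10^6 CFU/ml added 45 min before dosing, or 10^8 CFU/ml run overnight. Viable counts with β-lactamase neutralisation. AUBKC by log-linear trapezoidal rule, at least triplicate.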
# Staphylococcus aureus [8] = assay: Antibacterial activity against methicillin-resistant Staphylococcus aureus 33827 infected in in vitro pharmacokinetic model assessed as reduction in viable count at 1500 mg, iv every 8 hrs measured after 12 hrs using 10^8 CFU/ml inoculum; assay type: functional; method in brief: as §2
# Staphylococcus aureus [9] = assay: AUBKC (0 to 24 hrs) in methicillin-resistant Staphylococcus aureus 33827 infected in in vitro pharmacokinetic model at 750 mg, iv every 8 hrs using 10^6 CFU/ml inoculum; assay type: functional; method in brief: as §3
# Staphylococcus aureus [10] = assay: AUBKC (0 to 48 hrs) in methicillin-resistant Staphylococcus aureus 33827 infected in in vitro pharmacokinetic model at 1500 mg, iv every 8 hrs using 10^6 CFU/ml inoculum; assay type: functional; method in brief: as §3
# Staphylococcus aureus [11] = assay: Antibacterial activity against methicillin-resistant Staphylococcus aureus 33829 by 10% MH broth method; assay type: functional
# Method in brief: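 MIC by CLSI broth dilution, or by broth dilution in 10% Mueller-Hinton broth at nondoubling dilutions.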
# Staphylococcus aureus [12] = assay: T>MIC for 2-log drop in count in methicillin-resistant Staphylococcus aureus 33829 in in vitro pharmacokinetic model after 24 hrs using 10^6 CFU/ml inoculum; assay type: functional
# Staphylococcus aureus [13] = assay: Antibacterial activity against methicillin-resistant Staphylococcus aureus 33820 infected in in vitro pharmacokinetic model assessed as time required to 99.9% killing at 750 mg, iv every 8 hrs using 10^6 CFU/ml inoculum; assay type: functional
# Staphylococcus aureus [14] = assay: Antibacterial activity against methicillin-resistant Staphylococcus aureus 33827 infected in in vitro pharmacokinetic model assessed as time required to 99% killing at 1500 mg, iv every 8 hrs using 10^8 CFU/ml inoculum; assay type: functional; method in brief: as §2
# Staphylococcus aureus [15] = assay: Antibacterial activity against methicillin-resistant Staphylococcus aureus 33921 infected in in vitro pharmacokinetic model assessed as time required to 99.9% killing at 1500 mg, iv every 8 hrs using 10^6 CFU/ml inoculum; assay type: functional
# Staphylococcus aureus [16] = assay: AUBKC (0 to 24 hrs) in methicillin-resistant Staphylococcus aureus 33921 infected in in vitro pharmacokinetic model at 750 mg, iv every 8 hrs using 10^6 CFU/ml inoculum; assay type: functional; method in brief: as §3
# Staphylococcus aureus [17] = assay: Antibacterial activity against methicillin-sensitive Staphylococcus aureus 5956 infected in in vitro pharmacokinetic model assessed as time required to 99.9% killing at 1500 mg, iv every 8 hrs using 10^6 CFU/ml inoculum; assay type: functional
# Staphylococcus aureus [18] = assay: Antibacterial activity against methicillin-resistant Staphylococcus aureus 33829 infected in in vitro pharmacokinetic model assessed as time required to 99.9% killing at 750 mg, iv every 8 hrs using 10^6 CFU/ml inoculum; assay type: functional; method in brief: as §2
# Staphylococcus aureus [19] = assay: Antibacterial activity against methicillin-resistant Staphylococcus aureus 33820 by broth dilution method; assay type: functional; method in brief: as §1
# Staphylococcus aureus [20] = assay: Antibacterial activity against methicillin-resistant Staphylococcus aureus 33829 in in vitro pharmacokinetic model assessed as viable count at 2 times of MIC; assay type: functional
# Method in brief: (§4)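 Preexposure population analysis: time-zero model samples plated on nutrient agar without drug and with drug at multiples of the 10% broth MIC. Growth reported as log CFU/ml, detection limit 2 log10.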
# Staphylococcus aureus [21] = assay: Antibacterial activity against methicillin-resistant Staphylococcus aureus 33922 infected in in vitro pharmacokinetic model assessed as reduction in viable count at 1500 mg, iv every 8 hrs measured after 24 hrs using 10^6 CFU/ml inoculum; assay type: functional
# Staphylococcus aureus [22] = assay: Antibacterial activity against methicillin-resistant Staphylococcus aureus 33815 in in vitro pharmacokinetic model assessed as viable count at 4 times of MIC; assay type: functional
# Method in brief: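 Preexposure population analysis profile: model sample at time zero plated on nutrient agar with tomopenem at multiples of the MIC. Growth counted as log CFU/ml, detection limit 2 log10.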
# [23] = Plasma protein binding in human; assay type: ADME, cell-free; settings: read-out: PPB
# Staphylococcus aureus [24] = assay: Antibacterial activity against methicillin-resistant Staphylococcus aureus 33921 in in vitro pharmacokinetic model assessed as viable count at 6 times of MIC; assay type: functional; method in brief: as §4
# Staphylococcus aureus [25] = assay: AUBKC (0 to 48 hrs) in methicillin-resistant Staphylococcus aureus 33921 infected in in vitro pharmacokinetic model at 750 mg, iv every 8 hrs using 10^6 CFU/ml inoculum; assay type: functional; method in brief: as §3
# Staphylococcus aureus [26] = assay: AUBKC (0 to 24 hrs) in methicillin-resistant Staphylococcus aureus 33921 infected in in vitro pharmacokinetic model at 1500 mg, iv every 8 hrs using 10^6 CFU/ml inoculum; assay type: functional; method in brief: as §3
# Staphylococcus aureus [27] = assay: AUBKC (0 to 48 hrs) in methicillin-resistant Staphylococcus aureus 33922 infected in in vitro pharmacokinetic model at 1500 mg, iv every 8 hrs using 10^8 CFU/ml inoculum; assay type: functional; method in brief: as §3
smiles,measurement,setting,value
C[C@@H](O)[C@H]1C(=O)N2C(C(=O)O)=C(S[C@H]3C[C@@H](C(=O)N4CC[C@H](NC(=O)CNC(=N)N)C4)N(C)C3)[C@H](C)[C@H]12 [TOMOPENEM],Time,Staphylococcus aureus [1],3 h
same,MIC,Staphylococcus aureus [2],2 µg/mL
same,Time,Staphylococcus aureus [3],7 h
same,log10CFU/ml,Staphylococcus aureus [4],3.8
same,log10CFU/ml,Staphylococcus aureus [5],3.6
same,log10CFU/ml,Staphylococcus aureus [6],4.2
same,AUBC,Staphylococcus aureus [7],37.4 log10CFU/ml.hr
same,log10CFU/ml,Staphylococcus aureus [8],3.4
same,AUBC,Staphylococcus aureus [9],27.4 log10CFU/ml.hr
same,AUBC,Staphylococcus aureus [10],35.5 log10CFU/ml.hr
same,MIC,Staphylococcus aureus [11],0.5 µg/mL
same,fT>MIC,Staphylococcus aureus [12],20.8%
same,Time,Staphylococcus aureus [13],12 h
same,Time,Staphylococcus aureus [14],12 h
same,Time,Staphylococcus aureus [15],12 h
same,AUBC,Staphylococcus aureus [16],30.9 log10CFU/ml.hr
same,Time,Staphylococcus aureus [17],8 h
same,Time,Staphylococcus aureus [18],12 h
same,MIC,Staphylococcus aureus [19],16 µg/mL
same,log10CFU/ml,Staphylococcus aureus [20],5.8
same,log10CFU/ml,Staphylococcus aureus [21],4.2
same,log10CFU/ml,Staphylococcus aureus [22],<2
same,fraction unbound,[23],> 0.9
same,log10CFU/ml,Staphylococcus aureus [24],< 2
same,AUBC,Staphylococcus aureus [25],41 log10CFU/ml.hr
same,AUBC,Staphylococcus aureus [26],32.9 log10CFU/ml.hr
same,AUBC,Staphylococcus aureus [27],124.7 log10CFU/ml.hr
